{"data": "Results from different studies", "cell line": "NCI-H226", "effect on": "cell growth or viability", "note": "Each line is one published result; the experiments were not run side by side."}
{"SMILES": "O=C1NC(=NCc2cccs2)S/C1=C\\c1ccc2ncccc2c1", "measurement": "IC50", "result": "> 10 µM"}
{"SMILES": "COc1ccccc1/C=C/C(=O)c1ccc(OC)c(S(N)(=O)=O)c1", "technique": "SRB", "time": "48 h", "measurement": "GI50", "result": "4 µM"}
{"SMILES": "COc1cc(-c2ccc(-c3ccc(C(=N)N)nc3)s2)cc(OC)c1OC", "technique": "SRB", "measurement": "GI50", "result": "10.8 µM"}
{"SMILES": "COc1ccc(C(=O)/C=C/c2cccc(Br)c2)cc1S(N)(=O)=O", "technique": "SRB", "time": "48 h", "measurement": "GI50", "result": "2.8 µM"}
{"SMILES": "O=C(/C=C/C=C/c1ccc2c(c1)OCO2)N1CCCCC1", "technique": "SRB", "measurement": "IC50", "result": "83.7 µM"}
{"SMILES": "CCCCc1n(Cc2ccc3ccccc3n2)cc[n+]1Cc1ccc2ccccc2n1", "technique": "SRB", "measurement": "TGI", "result": "13.6 µM"}
{"SMILES": "S=C([S][Au-][P+](CCCCCC[P+]([Au-][S]C(=S)n1cccn1)(c1ccccc1)c1ccccc1)(c1ccccc1)c1ccccc1)n1cccn1", "technique": "SRB", "measurement": "GI50", "result": "6.63 µM"}
{"SMILES": "CCCc1n(Cc2ccc3ccccc3n2)cc[n+]1Cc1ccc2ccccc2n1", "technique": "SRB", "measurement": "TGI", "result": "34.8 µM"}
{"SMILES": "COc1ccc(C(=O)/C=C/c2ccc(Cl)c(Cl)c2)cc1S(N)(=O)=O", "technique": "SRB", "time": "48 h", "measurement": "GI50", "result": "3 µM"}
{"SMILES": "NC(=O)c1cc(Cl)ccc1NC(=O)COc1ccccc1", "technique": "SRB", "measurement": "GI50", "result": "> 100 µM"}
{"SMILES": "CCCCC/C=C/C(=O)CCc1ccc(O)c(OC)c1", "technique": "SRB", "measurement": "IC50", "result": "18 µM"}
{"SMILES": "COc1cc([C@@H]2c3cc4c(cc3[C@@H](O[C@@H]3O[C@@H]5CO[C@@H](C)O[C@H]5[C@H](O)[C@H]3O)[C@H]3COC(=O)[C@H]23)OCO4)cc(OC)c1O", "technique": "MTT", "time": "72 h", "measurement": "IC50", "result": "0.39 µM"}
{"SMILES": "COc1ccc(C(=O)/C=C/c2cccc3ccccc23)cc1S(N)(=O)=O", "technique": "SRB", "time": "48 h", "measurement": "GI50", "result": "3.1 µM"}
{"SMILES": "c1ccc(-c2n(Cc3ccc4ccccc4c3)cc[n+]2Cc2ccc3ccccc3c2)cc1", "technique": "SRB", "measurement": "TGI", "result": "2.97 µM"}
{"SMILES": "COc1ccc(C(=O)/C=C/c2cc3c(cc2Br)OCO3)cc1S(N)(=O)=O", "technique": "SRB", "tested at": "10 µM", "measurement": "inhibition", "result": "87%"}
{"SMILES": "COC(=O)/C=C/C=C/c1ccc2c(c1)OCO2", "technique": "SRB", "measurement": "IC50", "result": "99.1 µM"}
{"SMILES": "c1ccc2cc(Cn3cc[n+](Cc4ccc5ccccc5c4)c3)ccc2c1", "technique": "SRB", "measurement": "TGI", "result": "14.3 µM"}
